Results: ChEMBL document CHEMBL1149077, “Synthesis and evaluation of a novel series of pseudo-cinnamic derivatives as antituberculosis agents” (2009)
Values after ≈ are worked out from the molar mass of the structure shown.

test system: Mycobacterium tuberculosis; assay: Antitubercular activity against Mycobacterium tuberculosis H37Rv after 6 days by MTT reduction assay; type: functional; settings: 144 h
How it was run: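 Strain H37Rv tested in 7H9 broth across serial twofold compound dilutions, bacilli added to each well. Incubated 6 days, then MTT (1 mg/mL) added for one further day. Formazan solubilized and absorbance read at 570 nm. MIC taken as lowest concentration inhibiting growth, with untreated bacilli serving as growth control.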

SMILES | MIC [µg/mL]
COc1ccc(/C=C/C(=O)NCCNC(C)=O)cc1 | > 500
COc1cc(/C=C/C(=O)SCCNC(C)=O)ccc1O | 125 (≈ 423 µM)
COc1cc(/C=C/C(=O)NCCc2c[nH]c3ccccc23)ccc1O | 8 (≈ 23.8 µM)
CC(=O)NCCSC(=O)/C=C/c1ccc(OCC=C(C)C)cc1 | 32 (≈ 96 µM)
CC(C)=CCC/C(C)=C/COc1ccc(/C=C/C(=O)Nc2ccccn2)cc1 | 1 (≈ 2.66 µM)
CC(=O)NCCNC(=O)/C=C/c1ccc(OCC=C(C)C)cc1 | 63 (≈ 199 µM)
CC(C)=CCOc1ccc(/C=C/C(=O)NCCc2c[nH]c3ccccc23)cc1 | 63 (≈ 168 µM)
O=C(/C=C/c1ccc(O)cc1)Sc1ccccc1 | 8 (≈ 31.2 µM)
CC(C)=CCOc1ccc(/C=C/C(=O)Nc2ccccn2)cc1 | 16 (≈ 51.9 µM)
COc1cc(/C=C/C(=O)SCCNC(C)=O)cc(OC)c1O | 125 (≈ 384 µM)
CC(C)=CCC/C(C)=C/COc1ccc(/C=C/C(=O)NCCc2c[nH]c3ccccc23)cc1 | 32 (≈ 72.3 µM)
CC(=O)NCCSC(=O)/C=C/c1ccc(O)cc1 | 63 (≈ 237 µM)
COc1ccc(/C=C/C(=O)Nc2ccccn2)cc1OC | 125 (≈ 440 µM)
COc1ccc(/C=C/C(=O)NCCc2c[nH]c3ccccc23)cc1 | 500 (≈ 1560 µM)
CC(=O)NCCNC(=O)/C=C/c1ccc(OC/C=C(\C)CCC=C(C)C)cc1 | 0.1 (≈ 0.26 µM)
COc1ccc(/C=C/C(=O)SCCNC(C)=O)cc1 | 63 (≈ 226 µM)
CC(=O)NCCSC(=O)/C=C/c1ccc(OC/C=C(\C)CCC=C(C)C)cc1 | 0.6 (≈ 1.49 µM)
COc1cc(/C=C/C(=O)Sc2ccccc2)ccc1O | 8 (≈ 27.9 µM)
COc1ccc(/C=C/C(=O)Nc2ccccn2)cc1 | 63 (≈ 248 µM)
CC(=O)NCCSC(=O)/C=C/c1ccc(OC/C=C(/C)CC/C=C(/C)CCC=C(C)C)cc1 | 0.6 (≈ 1.28 µM)
